Measured values from ChEMBL document CHEMBL1148762, “Lysosome and HER3 (ErbB3) selective anticancer agent kahalalide F: semisynthetic modifications and antifungal lead-exploration studies” (J Med Chem, 2007).
pIC50: −log10 of the molar value. ≈ marks a conversion by molar mass, not a printed value. Calls of active or inactive are those of the source. No cut-off for these calls is given here.

Key:
SK-OV-3 = assay: Cytotoxicity against human SK-OV3 cells; format: functional
Procedure, shortened: (§1)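 NCI Developmental Therapeutics Program cell panel. GI50 is the concentration that reduces growth of treated cells to half that of untreated controls. TGI is the concentration that completely halts growth.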

ACHN = assay: Cytotoxicity against human ACHN cells; format: functional; procedure, shortened: as §1
PC-3 = assay: Cytotoxicity against human PC3 cells; format: functional; procedure, shortened: as §1
Hs-578T = assay: Cytotoxicity against human HS578T cells; format: functional; procedure, shortened: as §1
Fusarium proliferatum [1] = assay: Antimicrobial activity against Fusarium proliferatum at 0.3 uM after 72 hrs by microtiter assay; format: functional
Procedure, shortened: (§2)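 96-well microdilution broth assay with conidia (3 × 10^5 conidia/mL, harvested from 7-day PDA cultures and filtered) against F. oxysporum, F. proliferatum and F. solani at 0.3, 3 and 30 µM. Plates were held at 24 ± 1 °C under a 12 h photoperiod. Growth was read at 620 nm at 24, 48 and 72 h and reported as percent inhibition from mean absorbance with standard error.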

Fusarium proliferatum [2] = assay: Antimicrobial activity against Fusarium proliferatum at 3 uM after 48 hrs by microtiter assay; format: functional; procedure, shortened: as §2
Fusarium proliferatum [3] = assay: Antimicrobial activity against Fusarium proliferatum at 3 uM after 72 hrs by microtiter assay; format: functional; procedure, shortened: as §2
Aspergillus fumigatus = assay: Antimicrobial activity against Aspergillus fumigatus ATCC 90906; format: functional, organism-based
Cryptococcus neoformans = assay: Antimicrobial activity against Cryptococcus neoformans ATCC 90113; format: functional, organism-based
Fusarium proliferatum [4] = assay: Antimicrobial activity against Fusarium proliferatum at 0.3 uM after 48 hrs by microtiter assay; format: functional; procedure, shortened: as §2
Escherichia coli = assay: Antimicrobial activity against Escherichia coli; format: functional, organism-based
Staphylococcus aureus = assay: Antimicrobial activity against methicillin-resistant Staphylococcus aureus; format: functional, organism-based
Candida albicans = assay: Antimicrobial activity against Candida albicans ATCC 90028; format: functional, organism-based
[5] = system: Mycobacterium intracellulare; assay: Antimicrobial activity against Mycobacterium intracellular ATCC 23068; format: functional, organism-based
Leishmania donovani = assay: Antiparasitic activity against Leishmania donovani; format: functional, organism-based
[6] = system: Mycobacterium tuberculosis; assay: Antibacterial activity against Mycobacterium tuberculosis H37Rv at 16 ug/mL by micro plate alamar blue assay; format: functional
Procedure, shortened: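 M. tuberculosis H37Rv ATCC 27294 grown in BACTEC 12B medium; microplate Alamar blue assay (MABA). Primary screen at a single concentration of 16 µg/mL, read as percent inhibition.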

[7] = system: Mycobacterium tuberculosis; assay: Antibacterial activity against Mycobacterium tuberculosis H37Rv by micro plate alamar blue assay; format: functional
Fusarium oxysporum [8] = assay: Antimicrobial activity against Fusarium oxysporum at 0.3 uM after 48 hrs by microtiter assay; format: functional; procedure, shortened: as §2
Fusarium oxysporum [9] = assay: Antimicrobial activity against Fusarium oxysporum at 0.3 uM after 72 hrs by microtiter assay; format: functional; procedure, shortened: as §2
Fusarium solani [10] = assay: Antimicrobial activity against Fusarium solani at 0.3 uM after 48 hrs by microtiter assay; format: functional; procedure, shortened: as §2
Fusarium solani [11] = assay: Antimicrobial activity against Fusarium solani at 0.3 uM after 72 hrs by microtiter assay; format: functional; procedure, shortened: as §2
Fusarium oxysporum [12] = assay: Antimicrobial activity against Fusarium oxysporum at 3 uM after 48 hrs by microtiter assay; format: functional; procedure, shortened: as §2
Fusarium oxysporum [13] = assay: Antimicrobial activity against Fusarium oxysporum at 3 uM after 72 hrs by microtiter assay; format: functional; procedure, shortened: as §2
Fusarium solani [14] = assay: Antimicrobial activity against Fusarium solani at 3 uM after 48 hrs by microtiter assay; format: functional; procedure, shortened: as §2
Fusarium solani [15] = assay: Antimicrobial activity against Fusarium solani at 3 uM after 72 hrs by microtiter assay; format: functional; procedure, shortened: as §2
Fusarium oxysporum [16] = assay: Antimicrobial activity against Fusarium oxysporum at 30 uM after 48 hrs by microtiter assay; format: functional; procedure, shortened: as §2
Fusarium oxysporum [17] = assay: Antimicrobial activity against Fusarium oxysporum at 30 uM after 72 hrs by microtiter assay; format: functional; procedure, shortened: as §2
Fusarium solani [18] = assay: Antimicrobial activity against Fusarium solani at 30 uM after 48 hrs by microtiter assay; format: functional; procedure, shortened: as §2
Fusarium solani [19] = assay: Antimicrobial activity against Fusarium solani at 30 uM after 72 hrs by microtiter assay; format: functional; procedure, shortened: as §2
A549 = assay: Cytotoxicity against human A549 cells; format: functional; procedure, shortened: as §1
NCI-H322M = assay: Cytotoxicity against human NCI-H322M cells; format: functional; procedure, shortened: as §1
RPMI-8226 = assay: Cytotoxicity against human RPMI8226 cells; format: functional; procedure, shortened: as §1
HCC 2998 = assay: Cytotoxicity against human HCC2998 cells; format: functional; procedure, shortened: as §1
HCT-15 = assay: Cytotoxicity against human HCT15 cells; format: functional; procedure, shortened: as §1
HT-29 = assay: Cytotoxicity against human HT29 cells; format: functional; procedure, shortened: as §1
KM12 = assay: Cytotoxicity against human KM12 cells; format: functional; procedure, shortened: as §1
SNB-75 = assay: Cytotoxicity against human SNB75 cells; format: functional; procedure, shortened: as §1
UACC-257 = assay: Cytotoxicity against human UACC257 cells; format: functional; procedure, shortened: as §1
Fusarium proliferatum [20] = assay: Antimicrobial activity against Fusarium proliferatum at 30 uM after 48 hrs by microtiter assay; format: functional; procedure, shortened: as §2
Fusarium proliferatum [21] = assay: Antimicrobial activity against Fusarium proliferatum at 30 uM after 72 hrs by microtiter assay; format: functional; procedure, shortened: as §2
Fusarium proliferatum [22] = assay: Fungicidal activity against Fusarium proliferatum at 30 uM after 72 hrs by microtiter plate assay; format: functional, organism-based
Procedure, shortened: (§3)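 After 72 h of microtiter broth exposure at 30 µM, 20 µL from each well was plated onto compound-free potato dextrose agar and incubated 3 days at 28 °C. No regrowth was scored fungicidal; regrowth was scored fungistatic.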

Fusarium solani [23] = assay: Fungicidal activity against Fusarium solani at 30 uM after 72 hrs by microtiter assay; format: functional, organism-based; procedure, shortened: as §3
Fusarium proliferatum [24] = assay: Antifungal activity against Fusarium proliferatum at 20 ug/mL after 3 days by fluorescence assay; format: functional, organism-based
Procedure, shortened: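 Fusarium proliferatum conidia in potato dextrose broth in a tube with the coumarin (DEAC)-labelled probe at 20 µg/mL, held at 24 ± 1 °C. Hyphae and mycelia were viewed at 4, 8, 16, 24, 48 and 72 h by light and epifluorescence microscopy at 400× and 1000×. Conidia were first checked for autofluorescence.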

Fusarium oxysporum [25] = assay: Fungicidal activity against Fusarium oxysporum at 30 uM after 72 hrs by microtiter plate assay; format: functional, organism-based; procedure, shortened: as §3

C/C=C1\NC(=O)[C@H](Cc2ccccc2)NC(=O)[C@@H](C(C)C)NC(=O)[C@@H]([C@H](C)CC)NC(=O)[C@H](NC(=O)[C@H](NC(=O)[C@H](CCCN)NC(=O)[C@H]2CCCN2C(=O)[C@H](NC(=O)[C@@H](NC(=O)[C@@H](NC(=O)[C@H](NC(=O)CCCC(C)C)C(C)C)[C@@H](C)O)C(C)C)C(C)C)[C@H](C)CC)[C@H](C)OC(=O)[C@H](C(C)C)NC1=O [KAHALALIDE F]
GI50 (SK-OV-3): 191 nM
TGI (SK-OV-3): 355 nM
GI50 (ACHN): 1660 nM
TGI (ACHN): 3240 nM
GI50 (PC-3): 170 nM
TGI (PC-3): 324 nM
GI50 (Hs-578T): 162 nM
TGI (Hs-578T): 479 nM
inhibition at 0.3 µM (Fusarium proliferatum [1]): 0%
inhibition at 3 µM (Fusarium proliferatum [2]): 0%
inhibition at 3 µM (Fusarium proliferatum [3]): 0%
pIC50 (Aspergillus fumigatus): 5.49
MFC (Aspergillus fumigatus): 20 µM (≈ 29.6 µg/mL)
MIC (Aspergillus fumigatus): 10 µM (≈ 14.8 µg/mL)
pIC50 (Cryptococcus neoformans): 5.82
MFC (Cryptococcus neoformans): 5 µM (≈ 7.39 µg/mL)
MIC (Cryptococcus neoformans): 5 µM (≈ 7.39 µg/mL)
inhibition at 0.3 µM (Fusarium proliferatum [4]): 0%
Activity (Escherichia coli): inactive
Activity (Staphylococcus aureus): inactive
pIC50 (Candida albicans): 5.52
MFC (Candida albicans): 20 µM (≈ 29.6 µg/mL)
MIC (Candida albicans): 10 µM (≈ 14.8 µg/mL)
pIC50 [5]: < 4.70
MBC [5]: > 20 µM
MIC [5]: > 20 µM
IC50 (Leishmania donovani): 17 µg/mL (≈ 11.5 µM)
IC90 (Leishmania donovani): 34 µg/mL (≈ 23 µM)
inhibition at 16 µg/mL [6]: 67%
MIC [7]: > 16 µg/mL
inhibition at 0.3 µM (Fusarium oxysporum [8]): 0%
inhibition at 0.3 µM (Fusarium oxysporum [9]): 0%
inhibition at 0.3 µM (Fusarium solani [10]): 0%
inhibition at 0.3 µM (Fusarium solani [11]): 0%
inhibition at 3 µM (Fusarium oxysporum [12]): 0%
inhibition at 3 µM (Fusarium oxysporum [13]): 0%
inhibition at 3 µM (Fusarium solani [14]): 9.9%
inhibition at 3 µM (Fusarium solani [15]): 0%
inhibition at 30 µM (Fusarium oxysporum [16]): 100%
inhibition at 30 µM (Fusarium oxysporum [17]): 99.6%
inhibition at 30 µM (Fusarium solani [18]): 98.9%
inhibition at 30 µM (Fusarium solani [19]): 99.9%
GI50 (A549): 135 nM
TGI (A549): 302 nM
GI50 (NCI-H322M): 191 nM
TGI (NCI-H322M): 372 nM
GI50 (RPMI-8226): 1740 nM
TGI (RPMI-8226): 6920 nM
GI50 (HCC 2998): 288 nM
TGI (HCC 2998): 616 nM
GI50 (HCT-15): 269 nM
TGI (HCT-15): 741 nM
GI50 (HT-29): 162 nM
TGI (HT-29): 316 nM
GI50 (KM12): 182 nM
TGI (KM12): 363 nM
GI50 (SNB-75): 224 nM
TGI (SNB-75): 1900 nM
GI50 (UACC-257): 1020 nM
TGI (UACC-257): 2820 nM
inhibition at 30 µM (Fusarium proliferatum [20]): 99.8%
inhibition at 30 µM (Fusarium proliferatum [21]): 100%
Activity (Fusarium proliferatum [22]): Active
Activity (Fusarium solani [23]): Active
Activity (Fusarium proliferatum [24]): Active
Activity (Fusarium oxysporum [25]): Active
